102 compounds from PubChem BioAssay AID1216 (Sanford-Burnham Center for Chemical Genomics, 2008) can be followed below.

Molecules are shown by their SMILES. The campaign covered roughly 190,000 compounds. About 660 (0.35%) were called active. The sample as a whole holds a higher share of actives than the screen did. A number with no mark means an inactive call.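 The calls were made as follows: active = activation factor of 2 or more at 20 µM; inactive = the rest.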

Mannose-6-phosphate isomerase (Homo sapiens), sequence (P34949 whole entry, looked up): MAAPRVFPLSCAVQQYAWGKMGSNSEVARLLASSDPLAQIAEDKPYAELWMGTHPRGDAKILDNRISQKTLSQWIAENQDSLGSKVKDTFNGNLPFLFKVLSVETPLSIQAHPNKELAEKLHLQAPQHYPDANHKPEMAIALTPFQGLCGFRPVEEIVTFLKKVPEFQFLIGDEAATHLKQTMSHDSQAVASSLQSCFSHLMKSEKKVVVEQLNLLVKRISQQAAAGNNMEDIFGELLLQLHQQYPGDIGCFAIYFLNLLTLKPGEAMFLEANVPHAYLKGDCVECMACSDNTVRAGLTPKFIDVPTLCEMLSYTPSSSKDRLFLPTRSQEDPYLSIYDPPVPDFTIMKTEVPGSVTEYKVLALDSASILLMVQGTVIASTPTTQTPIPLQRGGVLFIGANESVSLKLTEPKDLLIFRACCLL

This assay addresses Mannose-6-phosphate isomerase (Homo sapiens) (UniProt P34949). Put plainly: MPI activation at elevated mannose 6-phosphate – biochemical, fluorescence intensity, near-saturating mannose 6-phosphate, primary screen (AID 1216). The note with it: coupled PMI enzyme assay, resazurin fluorescence, 20 min; at 20 µM; hits give high values; 1 = untreated enzyme, 0 = substrate-free blank. In a few lines:
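Test system: human phosphomannose isomerase with PGI, G6PDH, diaphorase coupling enzymes; Amount: PMI at 15 ng/mL final; Reagent: Mannose-6-phosphate 1.0 mM (near-saturating) plus 0.22 mM NADP+; Timing: 20 min, room temperature; Technique: resorufin fluorescence at Ex 544/Em 590 nm; Dosing: 20 µM single dose.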
For orientation: The colour change of resazurin is a common sign of viable cells or microbes.
On to `O=C(O)c1ccc(N/N=C/c2ccc3ncccc3c2)cc1`, for which the activation factor is 2.3 (active).
Regarding `CSc1ncccc1C(=O)OCc1ccc(Br)cc1`, the activation factor is 1.
Take `C(=N/Nc1cc(N2CCOCC2)nc(N2CCOCC2)n1)/c1ccccc1`: the activation factor was 0.4.
In the case of `CC(C)(C)c1ccc(/C=C/C(=O)Nc2ncccn2)cc1`, the activation factor is 0.8.
On to `Cc1cc(SCC(=O)NCCN2C(=O)CSC2=O)nc2ccccc12`, for which the activation factor is 1.2.
For `Cc1ccc(N2C(=O)C3CC3C2=O)cc1` (configuration not stated), the activation factor was 1.
For the compound `Cc1cccc(C)c1NC(=O)CNC(=O)Cc1ccc(Br)cc1`, the activation factor is 1.
As for `COc1ccc(/C=C/C(=O)c2ccc(OC)cc2O)cc1`, the activation factor is 0.9.
Regarding `COc1ccc(C(=O)Nc2ccc(F)cc2F)cc1`, the activation factor was 2 (active).
As to `S=c1ccc2ccccc2[nH]1`, the activation factor was 2.8 (active).
Take `CCOC(=O)/C(=N\Nc1cc(Cl)ccc1Cl)N1CCN(C)CC1`: the activation factor is 1.
For the compound `O=C(/C=C/c1ccc(Cl)c([N+](=O)[O-])c1)c1cccnc1`, the activation factor was 1.1.
As for `COc1cccc2cc(/C(C)=N/NC(=O)c3ccco3)oc12`, the activation factor was 1.1.
`c1ccc(Nc2n[nH]nc2-c2ccccc2)cc1`: the activation factor is 0.9.
As to `COc1ccccc1N(CC(=O)Nc1ccc(C(F)(F)F)cc1)S(C)(=O)=O`, the activation factor was 1.1.
Consider `CCN(CC)C(=O)C(=O)Nc1cccc(Br)c1`, for which the activation factor was 0.9.
For `COc1ccc(Br)cc1/C=N/Nc1ccc(Cl)c(C(=O)O)c1`, the activation factor is 2.6 (active).
With `CSc1c(SCc2ccccc2)cnn(Cc2ccccc2)c1=O`, the activation factor is 2.4 (active).
For `Cc1ccccc1N/N=C/c1ccc(N2CCOCC2)cc1`, the activation factor is 2.4 (active).
On to `CC(C)N(C(=O)Cn1cc(SCC(=O)N2CCCC2)c2ccccc21)C(C)C`, for which the activation factor is 1.
For `NC(=O)CC[C@@H]1NC(=O)[C@@H]2CCCN2C(=O)c2cc([N+](=O)[O-])cc(F)c2NCCC[C@@H](C(N)=O)NC1=O` the value was 1; for `Cc1ccc(NN=Nc2nc3c([nH]2)c(=O)n(C)c(=O)n3C)cc1`, 2 (active).
Consider `Cn1cc(C(=O)NCc2ccccc2F)cn1`, for which the activation factor was 1.
For `Cc1cc(C)c(OCCN2CC(C)OC(C)C2)c(Br)c1` (configuration not stated) the value was 0.9; for `COc1ccccc1N1N=C(c2cccs2)CC1c1ccccc1` (configuration not stated), 1.2.
As to `COCCn1c(C)cc(C(=O)COC(=O)/C=C/c2cccc(OC)c2)c1C`, the activation factor was 1.
For `N/C(=N\OS(=O)(=O)c1cccc([N+](=O)[O-])c1)c1ccncc1` the value was 1; for `CC(CCO)Nc1nc2c([nH]1)c(=O)n(C)c(=O)n2C` (configuration not stated), 0.9.
With `Cc1ccc(C2=NN(C(=O)COc3ncnc4ccccc34)C(c3ccco3)C2)cc1` (configuration not stated), the activation factor was 0.8.
As to `Cc1ccc(-c2nc(C)sc2CC(=O)OCC(=O)Nc2c(F)cccc2F)cc1`, the activation factor was 0.9.
On to `COc1ccc(C(=O)CSc2nc(C)cc(C)n2)cc1[N+](=O)[O-]`, for which the activation factor is 0.9.
The result for `Cc1ccc(/C(N)=N/OC(=O)COc2ccc(Cl)c(C)c2)cc1` reads 1.
On to `Cc1ccc(N(CCC(=O)O)S(=O)(=O)c2cccc(C(F)(F)F)c2)cc1`, for which the activation factor was 1.1.
Take `COc1ccc(NC(=S)SC)cc1OC`: the activation factor is 0.7.
In the case of `CCN(C(=O)COC(=O)c1cc(NS(=O)(=O)c2ccc(Cl)c([N+](=O)[O-])c2)ccc1O)C1CCCCC1`, the activation factor is 0.9.
For the compound `CCCCn1c(O)c(N=NC(=O)Cn2c(C(F)(F)F)nc3ccccc32)c2ccccc21`, the activation factor is 1.
As to `C/C(N)=C(/C#N)C(=O)COC(=O)C1CCN(C(=O)c2ccc(Cl)cc2)CC1`, the activation factor was 1.
Consider `COc1ccccc1NC(=S)N1CCN(C(c2ccccc2)c2ccccc2)CC1`, for which the activation factor is 1.
For `COc1ccc(NC(=O)c2sc(N3CCOCC3)nc2-c2ccccc2)c(OC)c1` the value was 1; for `C=CCc1ccccc1OCC(=O)N/N=C/c1ccccc1OCC`, 0.9.
On to `COc1cc(C(=O)OCc2ccc([N+](=O)[O-])cc2)cc(OC)c1OC`, for which the activation factor is 2 (active).
With `CCN(CC)CCN1C(=O)C(=O)/C(=C(/O)c2ccccc2)C1c1ccccc1F` (configuration not stated), the activation factor is 1.
For `O=C(Nc1ccccc1N1CCN(C(=O)c2ccccc2)CC1)c1ccc2c(c1)OCO2`, the activation factor is 0.9.
Turning to `COc1cccc(-n2cc3c(c2-c2ccccc2)c(=O)n(C)c(=O)n3C)c1`, the activation factor was 1.
For `Cc1ccnc(NC(=O)CCC(=O)N(CC(=O)NCc2ccccc2)Cc2ccco2)c1`, the activation factor is 0.9.
Take `COc1ccc(Cc2nnc(SC)[nH]c2=O)cc1`: the activation factor was 2 (active).
The result for `COc1ccc(-n2nc(C(=O)Nc3cc(OC)c(OC)c(OC)c3)c3ccccc3c2=O)c(OC)c1` reads 0.9.
Take `C=CCN(C(=O)c1cc(C)cc(C)c1)C1(C(=O)Nc2ccccc2)CCN(C(C)C)CC1`: the activation factor is 1.
With `O=S1(=O)CC/C(=N\Nc2ccc(F)cc2)c2ccsc21`, the activation factor was 2.6 (active).
For `COc1ccc(C2CC(c3cccs3)=NN2C(=O)CSc2nncs2)cc1OC` (configuration not stated) the value was 1.
For `CCc1cccc(C)c1NC(=S)N(CCCN1CCN(C)CC1)Cc1cccs1`, the activation factor is 1.
Turning to `COc1ccccc1N(C)S(=O)(=O)c1ccc(Cl)c(C(=O)N2CCC(C(N)=O)CC2)c1`, the activation factor was 1.1.
Take `CN1CCN(S(=O)(=O)c2cccc(C(=O)O)c2)CC1`: the activation factor was 1.1.
As to `C=CCNC(=O)c1ccccc1NC(=O)c1ccc(Cl)c(S(=O)(=O)Nc2cccc(C)c2C)c1`, the activation factor was 1.
`O=C(CN1CCN(c2ccccc2F)CC1)c1ccc2c(c1)OCO2`: the activation factor is 2 (active).
Take `Cc1ccc(N/N=C2\COC(C)(C)CC2=O)cc1`: the activation factor is 1.9.
Turning to `COc1cc(OC)cc(C(=O)OCC(=O)Nc2ccc(F)cc2F)c1`, the activation factor is 0.9.
With `Cn1nc(-c2ccccc2)c(CO)c1Sc1ccccc1`, the activation factor is 1.
In the case of `CC(C)(C)C(=O)c1cnc(Nc2ccccc2)s1`, the activation factor is 1.
As to `Cc1ccc(N/C(N)=N/c2nc(C(F)(F)F)cc(C(F)(F)F)n2)cc1`, the activation factor is 1.1.
For `CN(C)CCCSc1ccccc1NC(=O)/C=C/c1ccccc1`, the activation factor is 1.
Consider `COc1ccc(CNC2CCCCC2)cc1`, for which the activation factor is 1.
For `COc1ccc2c(-c3ccccc3)cc(SCC(=O)N(C)C3CCS(=O)(=O)C3)nc2c1` (configuration not stated) the value was 1.3; for `O=C(Nc1ccc([N+](=O)[O-])cc1)C1CC12CCC2` (configuration not stated), 1.1; for `COCCn1c(C)cc(C2=NNC(=Nc3ccc(F)cc3)SC2)c1C`, 1.3.
Take `Cc1cccc(C)c1NC(=O)c1ccc(CN2CCc3ccccc3C2)cc1`: the activation factor was 1.
In the case of `CCn1c(SCC(=O)N(C)C2CCS(=O)(=O)C2)nnc1-c1cccs1` (configuration not stated), the activation factor was 1.1.
The result for `COc1cccc(CN2CCNC(=O)C2CC(=O)N(C)CCc2ccccn2)c1` (configuration not stated) reads 0.7.
The result for `CC(NC(=O)C(=O)N/N=C/c1ccc(Cl)cc1)c1ccccc1` (configuration not stated) reads 1.1.
In the case of `O=C(NNC1CC(=O)N(c2cccc(Cl)c2)C1=O)c1cccnc1` (configuration not stated), the activation factor was 1.2.
With `Cc1ccc(N=C2NC(=O)/C(=C/C=C/c3ccco3)S2)cc1C`, the activation factor is 2 (active).
Consider `CCN(CC)CC1(O)CCN(C(=O)c2ccc(Cl)c(Cl)c2)CC1`, for which the activation factor was 0.9.
`CCn1c(N)c(Br)c(=O)[nH]c1=O`: the activation factor was 1.1.
Consider `CCOC(=O)c1[nH]ncc1CN1CCCC(C(=O)c2ccc(OC)cc2C)C1` (configuration not stated), for which the activation factor is 1.1.
`Cc1ccc(-c2nn(-c3cccc(F)c3)cc2CNCCc2ccncc2)o1`: the activation factor was 1.
`O=C1CC(NNc2ccccc2)C(=O)N1c1cccc(Cl)c1` (configuration not stated): the activation factor was 2 (active).
With `CC1CCN(C(=O)c2ccc(S(=O)(=O)Cc3cc(F)ccc3F)c([N+](=O)[O-])c2)CC1`, the activation factor is 0.8.
Regarding `Cc1ccc(CNC(=O)c2cccnc2Cl)cc1`, the activation factor is 1.
Take `O=C(NC1CCCC1)C(c1ccc(N2CCOCC2)cc1)N(C(=O)c1ccco1)c1ccccc1F` (configuration not stated): the activation factor is 0.9.
`OCCC#Cc1ccc(CN2CCN(Cc3ccsc3)C(CCO)C2)cc1` (configuration not stated): the activation factor is 1.
On to `Cc1ccc(N2C(=O)C(Cc3ccccc3)NC2=S)cc1` (configuration not stated), for which the activation factor was 0.8.
Regarding `S=c1[nH]nc(Nc2ccccc2)s1`, the activation factor was 2 (active).
In the case of `O=C(Nc1cnccn1)c1cccnc1`, the activation factor was 1.
Consider `CCCSc1nc2c(c(=O)n(C)c(=O)n2C)n1Cc1ccc(C)cc1`, for which the activation factor was 1.
For `CCOC(=O)C1(O)CC(C)=NN1C(=O)c1cccc(Br)c1` (configuration not stated), the activation factor is 1.1.
For `CCN(CC)S(=O)(=O)c1cc([N+](=O)[O-])ccc1N=Nc1c(O)n(C)c2ccccc12` the value was 1.1; for `COc1cc(/C=N/O)ccc1OCc1ccc([N+](=O)[O-])cc1`, 1.
As for `COc1cc(/C=C(/NC(=O)c2ccc(Cl)cc2Cl)C(=O)O)cc(OC)c1OC`, the activation factor is 1.
In the case of `CCC(=O)NC(=Nc1nc2ccccc2s1)NC(=O)CC`, the activation factor was 1.1.
As to `COc1ccc(CNc2c(CO)cnc3c2cnn3C)cc1`, the activation factor is 1.
The result for `Cc1cc(C(=O)N/N=C/c2ccc(N3CCOCC3)cc2)c(C)o1` reads 1.1; that for `Cn1cccc1/C=N/NC(=O)c1ccc(OC(F)(F)C(F)F)cc1`, 0.9; that for `CCC1=NN(C(=O)Cc2ccc([N+](=O)[O-])cc2)C(O)(c2ccc(Br)cc2)C1` (configuration not stated), 0.9.
Turning to `N=c1c2c3c(sc2ncn1N)CCCC3`, the activation factor was 0.9.
For `COC(=O)c1[nH]c2ccccc2c1NC(=O)CN1CCCc2ccccc21`, the activation factor is 0.9.
On to `CC1Cc2ccccc2N1C(=O)CSc1nnc(-c2ccc(S(=O)(=O)N3CCCC3)cc2)n1C` (configuration not stated), for which the activation factor is 0.4.
Consider `O=c1[nH]cnc2c1c(-c1ccccc1)cn2-c1ccc(F)cc1`, for which the activation factor is 1.
Take `COc1ccccc1NC(=O)C1=C(C)Nc2nc3ccccc3n2C1c1cccs1` (configuration not stated): the activation factor is 1.
For `CS(=O)(=O)N(CC(=O)NC1CCCC1)Cc1ccc(F)cc1` the value was 1.
For the compound `O=C(NNc1cc(Cl)ccc1Cl)c1cccnc1Cl`, the activation factor was 2 (active).
The result for `CCn1cc(-c2cc(C(=O)O)on2)c(C)n1` reads 1.2; that for `CCc1cccc(CC)c1NC(=S)NCc1ccc2[nH]c(C)cc2c1`, 0.9.
